Measurements from ChEMBL document CHEMBL4229392, “An Efficient Buchwald-Hartwig/Reductive Cyclization for the Scaffold Diversification of Halogenated Phenazines: Potent Antibacterial Targeting, Biofilm Eradication, and Prodrug Exploration” (J Med Chem, 2018).
Converted amounts (≈) assume the structure as drawn. The source made the active and inactive calls. The rule behind the calls is not given here.

Tests used:
Staphylococcus aureus [1] = assay: Antibacterial activity against methicillin-resistant Staphylococcus aureus BAA-1707 after 16 to 18 hrs by broth microdilution method; assay type: functional
Outline: (§1)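 CLSI broth microdilution in Lysogeny Broth, eleven two-fold dilutions spanning 0.10–100 µM; ~10^5 cells per well from log-phase culture; DMSO vehicle (top 1% v/v). MIC = lowest concentration preventing growth after 16–18 h at 37 °C, supported by OD600; three independent experiments.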

Enterococcus faecium [2] = assay: Antibacterial activity against vancomycin-resistant Enterococcus faecium ATCC 700221 after 16 to 18 hrs by broth microdilution method; assay type: functional; outline: as §1
HeLa = assay: Cytotoxicity against human HeLa cells after 24 hrs by LDH release assy; assay type: cell-based
Outline: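 HeLa cells in DMEM with 10% FBS at 37 °C, 5% CO2, dosed at 70-80% confluence with compound diluted in medium at 25, 50 and 100 µM for 24 h. Supernatant mixed with LDH reaction mixture, 30 min at room temperature, stopped, A490 read. Triton X-100 (2% v/v) as maximal-release control, medium only as no-death control, DMSO as vehicle. Three independent experiments.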

Staphylococcus aureus [3] = assay: Bactericidal activity against methicillin-resistant Staphylococcus aureus BAA-1707 planktonic cells after 24 hrs by calgary biofilm device method; assay type: organism-based
Outline: (§2)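 Biofilms grown 24 h at 37 °C on Calgary device pegs from mid-log culture diluted 1,000-fold in TSB + 0.5% glucose; washed pegs challenged 24 h at 37 °C with 2-fold serial dilutions. Challenge medium subcultured into fresh TSBG overnight; MBC = concentration without visible turbidity; at least three independent experiments.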

Staphylococcus aureus [4] = assay: Induction of biofilm eradication of methicillin-resistant Staphylococcus aureus BAA-1707 after 24 hrs by calgary biofilm device method; assay type: functional
Outline: (§3)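 Calgary device: biofilms established 24 h at 37 °C from mid-log culture diluted 1,000-fold in TSBG (0.5% glucose), washed, exposed 24 h to 2-fold serial dilutions, then peg lid moved to fresh TSBG for 24 h recovery. MBEC = lowest concentration giving no turbidity; at least three independent experiments.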

[5] = system: Staphylococcus epidermidis; assay: Bactericidal activity against methicillin-resistant Staphylococcus epidermidis ATCC 35984 planktonic cells after 24 hrs by calgary biofilm device method; assay type: organism-based; outline: as §2
[6] = system: Staphylococcus epidermidis; assay: Induction of biofilm eradication of methicillin-resistant Staphylococcus epidermidis ATCC 35984 after 24 hrs by calgary biofilm device method; assay type: functional; outline: as §3
Enterococcus faecium [7] = assay: Bactericidal activity against vancomycin-resistant Enterococcus faecium ATCC 700221 planktonic cells after 24 hrs by calgary biofilm device method; assay type: organism-based; outline: as §2
Enterococcus faecium [8] = assay: Induction of biofilm eradication of vancomycin-resistant Enterococcus faecium ATCC 700221 after 24 hrs by calgary biofilm device method; assay type: functional; outline: as §3
[9] = Hemolytic activity in human RBC at 200 uM after 1 hr relative to control; assay type: ADME, cell-based, Erythrocyte; conditions: red blood cells (erythrocytes), read-out: Activity
Outline: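 Human RBCs drawn fresh into EDTA were washed three times in Tris-buffered saline (0.01 M Tris, 0.155 M NaCl, pH 7.2). 2% hRBC suspension was added to compound from DMSO stock, final 200 µM, for 1 h at 37 °C, then centrifuged and supernatant OD405 read. Scaled between DMSO (0%) and Triton X (100%). Three independent experiments.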

[10] = Half life in human serum by LC-MS analysis; assay type: ADME, cell-free
Outline: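 Human serum pre-warmed to 37 °C, spiked with prodrug from 10 mM DMSO stock plus internal standard, vortexed, then held 1 to 60 min. At each time point, acetonitrile with 0.5% formic acid was added to precipitate proteins. Released active HP was quantified as its ratio to internal standard against standard curves.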

Staphylococcus aureus [11] = assay: Antibacterial activity against methicillin-resistant Staphylococcus aureus BAA-1707 after 16 hrs by agar diffusion method; assay type: functional
[12] = system: Staphylococcus epidermidis; assay: Antibacterial activity against methicillin-resistant Staphylococcus epidermidis ATCC 35984 after 16 to 18 hrs by broth microdilution method; assay type: functional
[13] = Metal chelating activity assessed as compound-Fe2+ complex formation at 5 mM by UV-vis spectrometry
Outline: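 HP solutions given ammonium iron(II) sulfate hexahydrate; UV-vis scans 300–700 nm in 2 nm steps, λmax 374 nm. Loss of absorbance at 374 nm taken as loss of free hydroxyphenazine and formation of phenazine–iron(II) complex.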

[14] = Metal chelating activity assessed as compound-copper complex formation by UV-vis spectrometry
Staphylococcus aureus [15] = assay: Antibacterial activity against methicillin-resistant Staphylococcus aureus 2 after 16 to 18 hrs by broth microdilution method; assay type: functional; outline: as §1
Staphylococcus aureus [16] = assay: Bactericidal activity against methicillin-resistant Staphylococcus aureus 2 planktonic cells after 24 hrs by calgary biofilm device method; assay type: organism-based; outline: as §2
Staphylococcus aureus [17] = assay: Induction of biofilm eradication of methicillin-resistant Staphylococcus aureus 2 after 24 hrs by calgary biofilm device method; assay type: functional; outline: as §3
Staphylococcus aureus [18] = assay: Induction of biofilm eradication of methicillin-resistant Staphylococcus aureus BAA-44 after 24 hrs by calgary biofilm device method; assay type: functional; outline: as §3
[19] = system: Mycobacterium tuberculosis; assay: Antibacterial activity against Mycobacterium tuberculosis H37Ra ATCC 25177 after 7 days; assay type: functional; conditions: H37Ra ATCC 25177, 168 h
Outline: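 M. tuberculosis H37Ra grown two weeks in Middlebrook 7H9, diluted to OD600 0.01; two-fold serial dilutions 0.024–50 µM (streptomycin positive control, 0.16–340 µM); final DMSO 0.5%. Incubated 7 days at 37 °C; MIC = lowest concentration with no growth, OD600 recorded; three independent experiments.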

[20] = Selectivity index, ratio of IC50 for human HeLa cells to MIC for methicillin-resistant Staphylococcus aureus BAA-1707; assay type: toxicity; conditions: read-out: Selectivity Index
Outline: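 HeLa cells in DMEM + 10% FBS, 37 °C, 5% CO2, at 70–80% confluence exposed 24 h to 25, 50 and 100 µM; LDH release read at 490 nm (Triton X-100 2% maximum, medium-only minimum); three independent experiments. Index = HeLa IC50 divided by MRSA BAA-1707 MIC.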

Row | SMILES | MIC (Staphylococcus aureus [1]) | MIC (Enterococcus faecium [2]) | IC50 (HeLa) | MBC (Staphylococcus aureus [3]) | MBEC (Staphylococcus aureus [4]) | MBC [5] | MBEC [6] | MBC (Enterococcus faecium [7]) | MBEC (Enterococcus faecium [8]) | hemolysis at 1 h, 200 µM [9] | MIC [12] | Activity [13] | MBC (Staphylococcus aureus [16]) | MBEC (Staphylococcus aureus [17]) | also measured
1 | CC1=C(C)C(=O)C(COC(=O)OCOc2c(Br)cc(Br)c3nc4cc(Cl)ccc4nc23)=C(C)C1=O | 0.15 µM (≈ 0.0937 µg/mL) | 1.56 µM (≈ 0.974 µg/mL) | > 100 µM | 6.25 µM (≈ 3.9 µg/mL) | 12.5 µM | 12.5 µM (≈ 7.81 µg/mL) | 25 µM | 3.13 µM (≈ 1.96 µg/mL) | 3.13 µM | 2.7% | – | – | – | – | half-life [10]: 11.4 min; inhibition zone (IZ) (Staphylococcus aureus [11]): 2.86 cm2
2 | CCc1cccc2nc3c(Br)cc(Br)c(O)c3nc12 | > 100 µM | > 100 µM | – | – | – | – | – | – | – | – | > 100 µM | inactive | – | – | Activity [14]: inactive
3 | CC(C)(C)c1ccc2nc3c(O)c(Br)cc(Br)c3nc2c1 | 0.1 µM (≈ 0.041 µg/mL) | 0.1 µM (≈ 0.041 µg/mL) | > 100 µM | – | – | 6.25 µM (≈ 2.56 µg/mL) | 3.13 µM | 1.56 µM (≈ 0.64 µg/mL) | – | ≤ 1% | 0.1 µM (≈ 0.041 µg/mL) | – | 3.13 µM (≈ 1.28 µg/mL) | 3.13 µM | MIC (Staphylococcus aureus [15]): 0.1 µM (≈ 0.041 µg/mL)
4 | CN[C@H](CC(C)C)C(=O)N[C@H]1C(=O)N[C@@H](CC(N)=O)C(=O)N[C@H]2C(=O)N[C@H]3C(=O)N[C@H](C(=O)N[C@H](C(=O)O)c4cc(O)cc(O)c4-c4cc3ccc4O)[C@H](O)c3ccc(c(Cl)c3)Oc3cc2cc(c3O[C@@H]2O[C@H](CO)[C@@H](O)[C@H](O)[C@H]2O[C@H]2C[C@](C)(N)[C@H](O)[C@H](C)O2)Oc2ccc(cc2Cl)[C@H]1O [VANCOMYCIN] | – | > 100 µM | – | 3.9 µM (≈ 5.65 µg/mL) | >2000 µM | 3 µM (≈ 4.35 µg/mL) | >2000 µM | > 200 µM | 150 µM | ≤ 1% | – | – | 3 µM (≈ 4.35 µg/mL) | >2000 µM | MBEC (Staphylococcus aureus [18]): >2000 µM
5 | Cc1ccc2nc3c(O)ccc(Br)c3nc2c1 | 12.5 µM (≈ 3.61 µg/mL) | 25 µM (≈ 7.23 µg/mL) | > 100 µM | – | – | – | – | – | – | – | 12.5 µM (≈ 3.61 µg/mL) | – | – | – | MIC [19]: 25 µM (≈ 7.23 µg/mL); selectivity ratio [20]: > 8
6 | Cc1ccc2nc3c(Br)cc(Br)c(O)c3nc2c1C | > 100 µM | > 100 µM | – | – | – | – | – | – | – | – | > 100 µM | inactive | – | – | –
